Reference: paper PMC11904594 (Current Research in Microbial Sciences, 2025)
≈ marks a conversion by molar mass, not a printed value.

Key:
[1] = test system: 11 bacterial strains (S. aureus, P. aeruginosa, A. baumannii, K. pneumoniae, E. coli); assay: Antimicrobial activity screening, summary over groups of strains; type: cell-based; conditions: 50 µg/ml screen; all strains, Gram-negative and Gram-positive
E. coli ATCC 25,922 [2] = assay: MIC, broth microdilution; type: cell-based, Escherichia coli; conditions: MHB II, 10^6 CFU/ml, 37 °C, 24 h, triplicate
Summary of the method: (§1)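 Broth microdilution per CLSI. Strains were freshly plated on LB agar from glycerol stocks; the colistin-resistant lpxD mutant was plated on LB with 10 µg/ml colistin. Inoculum was 10^6 CFU/ml in Mueller Hinton broth II with two-fold dilutions of test compound from 100 to 0.10 µg/ml, incubated at 37 °C for 24 h. MIC was the lowest concentration with no growth.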

A. baumannii ATCC 19,606 [3] = assay: MIC, broth microdilution; type: cell-based, Acinetobacter baumannii; conditions: MHB II, 10^6 CFU/ml, 37 °C, 24 h, triplicate
Summary of the method: as §1

[4] = test system: P. aeruginosa ATCC 27,853; assay: MIC, broth microdilution; type: cell-based, Pseudomonas aeruginosa; conditions: MHB II, 10^6 CFU/ml, 37 °C, 24 h, triplicate
Summary of the method: as §1

E. coli ATCC 25,922 [5] = assay: Minimum bactericidal concentration; type: cell-based, Escherichia coli; conditions: lowest concentration reducing at least 99.9 % of growth, plated on LB, 37 °C, 24 h, triplicate
P. aeruginosa (ST175–1) [6] = assay: MIC, broth microdilution; type: cell-based, Pseudomonas aeruginosa; conditions: MHB II, 10^6 CFU/ml, 37 °C, 24 h, triplicate
Summary of the method: as §1

K. pneumoniae CG258 [7] = assay: MIC, broth microdilution; type: cell-based, Klebsiella pneumoniae; conditions: MHB II, 10^6 CFU/ml, 37 °C, 24 h, triplicate
Summary of the method: as §1

[8] = test system: P. aeruginosa ATCC 27,853; assay: Minimum bactericidal concentration; type: cell-based, Pseudomonas aeruginosa; conditions: lowest concentration reducing at least 99.9 % of growth, plated on LB, 37 °C, 24 h, triplicate
[9] = test system: Galleria mellonella larvae; assay: In vivo toxicity in Galleria mellonella larvae; conditions: G. mellonella larvae, 50 µg/larvae (10 μl of 5 mg/ml), 30 °C, N=10 per group
Summary of the method: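 Sixth-instar Galleria mellonella larvae (200–300 mg) were held in sawdust at 4 °C until use. Groups of ten were injected with 10 μl of test compound, colistin or 0.9 % NaCl saline control into the second rear proleg, then kept at 30 °C.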

P. aeruginosa (ST175–1) [10] = assay: Minimum bactericidal concentration; type: cell-based, Pseudomonas aeruginosa; conditions: lowest concentration reducing at least 99.9 % of growth, plated on LB, 37 °C, 24 h, triplicate
A. baumannii IB010 [11] = assay: MIC, broth microdilution; type: cell-based, Acinetobacter baumannii; conditions: MHB II, 10^6 CFU/ml, 37 °C, 24 h, triplicate
Summary of the method: as §1

S. aureus ATCC 29,213 [12] = assay: Minimum bactericidal concentration; type: cell-based, Staphylococcus aureus; conditions: lowest concentration reducing at least 99.9 % of growth, plated on LB, 37 °C, 24 h, triplicate
A. baumannii Ab-1 [13] = assay: Minimum bactericidal concentration; type: cell-based, Acinetobacter baumannii; conditions: lowest concentration reducing at least 99.9 % of growth, plated on LB, 37 °C, 24 h, triplicate
K. pneumoniae CG258 [14] = assay: Time-kill assay; type: cell-based, Klebsiella pneumoniae; conditions: 24 h
Summary of the method: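 Broth without compound was the growth control. Samples taken at 0, 3, 6 and 24 h were diluted and plated on MH II agar for CFU counts. Each curve was run at least in duplicate.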

S. aureus MRSA USA 300 [15] = assay: MIC, broth microdilution; type: cell-based, Staphylococcus aureus; conditions: MHB II, 10^6 CFU/ml, 37 °C, 24 h, triplicate
Summary of the method: as §1

S. aureus ATCC 29,213 [16] = assay: MIC, broth microdilution; type: cell-based, Staphylococcus aureus; conditions: MHB II, 10^6 CFU/ml, 37 °C, 24 h, triplicate
Summary of the method: as §1

S. aureus MRSA USA 300 [17] = assay: Minimum bactericidal concentration; type: cell-based, Staphylococcus aureus; conditions: lowest concentration reducing at least 99.9 % of growth, plated on LB, 37 °C, 24 h, triplicate
A. baumannii IB010 [18] = assay: Minimum bactericidal concentration; type: cell-based, Acinetobacter baumannii; conditions: lowest concentration reducing at least 99.9 % of growth, plated on LB, 37 °C, 24 h, triplicate
E. coli ESBL 1057.1 [19] = assay: MIC, broth microdilution; type: cell-based, Escherichia coli; conditions: MHB II, 10^6 CFU/ml, 37 °C, 24 h, triplicate
Summary of the method: as §1

A. baumannii Ab-1 [20] = assay: MIC, broth microdilution; type: cell-based, Acinetobacter baumannii; conditions: MHB II, 10^6 CFU/ml, 37 °C, 24 h, triplicate
Summary of the method: as §1

E. coli ESBL 1057.1 [21] = assay: Minimum bactericidal concentration; type: cell-based, Escherichia coli; conditions: lowest concentration reducing at least 99.9 % of growth, plated on LB, 37 °C, 24 h, triplicate
[22] = test system: K. pneumoniae ATCC 43,816; assay: MIC, broth microdilution; type: cell-based, Klebsiella pneumoniae; conditions: MHB II, 10^6 CFU/ml, 37 °C, 24 h, triplicate
Summary of the method: as §1

K. pneumoniae CG258 [23] = assay: Minimum bactericidal concentration; type: cell-based, Klebsiella pneumoniae; conditions: lowest concentration reducing at least 99.9 % of growth, plated on LB, 37 °C, 24 h, triplicate
A. baumannii ATCC 19,606 [24] = assay: Minimum bactericidal concentration; type: cell-based, Acinetobacter baumannii; conditions: lowest concentration reducing at least 99.9 % of growth, plated on LB, 37 °C, 24 h, triplicate
erythrocytes = conditions: percent hemolysis at 150 μM (table footnote); ref Oddo et al., 2016; cited from earlier work
[25] = test system: K. pneumoniae ATCC 43,816; assay: Minimum bactericidal concentration; type: cell-based, Klebsiella pneumoniae; conditions: lowest concentration reducing at least 99.9 % of growth, plated on LB, 37 °C, 24 h, triplicate

## CC[C@@H](C)[C@@H](NC(=O)[C@@H](CCCCN)NC(=O)[C@@H](CCCCN)NC(=O)[C@@H](Cc1ccccc1)NC(=O)[C@@H](CC(C)C)NC(=O)[C@@H](CCCCN)NC(=O)[C@H](N)CCCCN)C(=O)N[C@H](CC(C)C)C(=O)N[C@H](CCCNC(=N)N)C(=O)N[C@H](Cc1ccc(O)cc1)C(=O)N[C@H](CC(C)C)C(N)=O [BP607, reference compound]
[1]
  growth inhibition of all the strains: ≈ 90%
E. coli ATCC 25,922 [2]
  MIC: 6.25 µg/mL (≈ 4.31 µM)
A. baumannii ATCC 19,606 [3]
  MIC: 3.13 µg/mL (≈ 2.16 µM)
[4]
  MIC: 25 µg/mL (≈ 17.3 µM)
E. coli ATCC 25,922 [5]
  MBC: 6.25 µg/mL (≈ 4.31 µM)
P. aeruginosa (ST175–1) [6]
  MIC: 50 µg/mL (≈ 34.5 µM)
K. pneumoniae CG258 [7]
  MIC: 12.5 µg/mL (≈ 8.63 µM)
[8]
  MBC: 25 µg/mL (≈ 17.3 µM)
[9]
  mortality after 24h: 80%
P. aeruginosa (ST175–1) [10]
  MBC: 100 µg/mL (≈ 69 µM)
A. baumannii IB010 [11]
  MIC: 25 µg/mL (≈ 17.3 µM)
S. aureus ATCC 29,213 [12]
  MBC: 50 µg/mL (≈ 34.5 µM)
A. baumannii Ab-1 [13]
  MBC: 6.25 µg/mL (≈ 4.31 µM)
K. pneumoniae CG258 [14]; peptide at 2× MIC
  bactericidal activity in time-kill assay: bactericidal
K. pneumoniae CG258 [14]; peptide at the MIC
  bactericidal activity in time-kill assay: maintained this bactericidal effect
S. aureus MRSA USA 300 [15]
  MIC: 50 µg/mL (≈ 34.5 µM)
S. aureus ATCC 29,213 [16]
  MIC: 50 µg/mL (≈ 34.5 µM)
S. aureus MRSA USA 300 [17]
  MBC: 50 µg/mL (≈ 34.5 µM)
A. baumannii IB010 [18]
  MBC: 50 µg/mL (≈ 34.5 µM)
E. coli ESBL 1057.1 [19]
  MIC: 12.5 µg/mL (≈ 8.63 µM)
A. baumannii Ab-1 [20]
  MIC: 6.25 µg/mL (≈ 4.31 µM)
E. coli ESBL 1057.1 [21]
  MBC: 12.5 µg/mL (≈ 8.63 µM)
[22]
  MIC: 12.5 µg/mL (≈ 8.63 µM)
K. pneumoniae CG258 [23]
  MBC: 12.5 µg/mL (≈ 8.63 µM)
A. baumannii ATCC 19,606 [24]
  MBC: 6.25 µg/mL (≈ 4.31 µM)
erythrocytes
  Hemolysis: 42%
[25]
  MBC: 12.5 µg/mL (≈ 8.63 µM)
